Shown are actives, neighbours in structure and some others; about 1.2% of the full set was active somewhere.
Tb hexokinase: T. brucei hexokinase 1 inhibition | AID 1430 | inhibition, % at 10 µM | recombinant TbHK1, G6PDH-coupled NADH A340 | hit rate 0.11% among 220,000;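 active = inhibition of 50% or more in the single-dose primary screen; inactive = inhibition below 50%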
Diaph inh CS: counter-screen for diaphorase-based assays: diaphorase inhibitors and chemical oxidizers | diaphorase resazurin-to-resorufin fluorescence, NADH, 16 min; bacterial (C. kluyveri) enzyme, not human | inhibition, % at 20 µM | hit rate 0.69% among 190,000;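 active = primary screen inhibition at 20 µM above a set limit, cut at about 50% in these data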
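Test system: bacterial diaphorase enzyme (C. kluyveri); Quantity: 0.14 U/mL diaphorase, enzyme working solution; Times: reaction incubation of 16 min at room temperature; Measured by: fluorescence of resorufin formed from resazurin, Ex 544/Em 590 nm; Benchmarks: positive control minus NADH, DMSO neutral control.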
HKDC1 inh: HKDC1 (human) hexokinase inhibition. Q2TB90. recombinant HKDC1, G6PDH/diaphorase resazurin coupled fluorescence. inhibition, % at 20 µM. hit rate 0.16% among 340,000. AID 493160;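 active = inhibition above about 35% when tested at 20 µM, limit read from the data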
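Assay system – recombinant HKDC1 (HK5) hexokinase enzyme, produced in-house · Input – HKDC1 at 5 µg/mL · Reagent – glucose plus 1 mM ATP as hexokinase substrates · Timing – 90 min reaction incubation at room temperature, dark · Measured by – G6PDH/diaphorase-coupled fluorescence, 1 mM NADP, 100 µM resazurin, 525/613 nm · Benchmarks – DMSO-enzyme wells negative, buffer-substituted wells positive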
PfGluPho inh: PfG6PD (Plasmodium falciparum) enzyme inhibition. PfGluPho enzyme, NADPH resazurin-diaphorase fluorescence. hit rate 0.78% among 350,000. inhibition, % at 20 µM;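 active = inhibition reaching at least a set limit at 20 µM in the primary screen, cut at about 59% in these data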
G6PDH counter: counter-screen for G6PDH assay hits: L. mesenteroides G6PDH inhibition; inhibition, % at 5 µM; hit rate 0.12% among 200,000; AID 1020; Purified L. mesenteroides G6PDH, diaphorase/resazurin coupled fluorescence, 45 min; in the data active = inhibition above about 50%
HKDC1 act conf2: confirmation of human HKDC1 activators; shares compounds with HKDC1 inh; recombinant HKDC1, G6PDH/diaphorase resazurin fluorescence; stronger effect = lower value; inhibition, % at 20 µM; hit rate 14% among 740;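 active = inhibition at or below a set negative limit, negative inhibition meaning the enzyme was activated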
A number is an active result; i = inactive; nt = no result shown.

SMILES | Tb hexokinase | Diaph inh CS | HKDC1 inh | PfGluPho inh | G6PDH counter | HKDC1 act conf2
CCCN(CCC)C(=S)NC(=O)c1ccc(-c2ccccc2)cc1 | i | i | i | i | i | i
CC(Oc1cccnc1[N+](=O)[O-])C(=O)N1CCc2ccccc21 (stereo not drawn) | nt | nt | i | i | nt | nt
C/C(=N/NC(=O)CC1N=C(Cc2ccccc2)NNC1=O)c1cccnc1 (stereo not drawn) | i | i | i | i | i | nt
Cn1c2ccccc2c(=O)c2c(=O)n(-c3ccccc3)c(C3CCCCC3)nc21 | i | i | 43.3 | i | i | i
O=C(Nc1cccc(C(F)(F)F)c1)c1ccc2nc(-c3ccco3)c(-c3ccco3)nc2c1 | i | i | i | i | i | nt
O=S(=O)(/N=C/c1c(O)ccc2ccccc12)c1ccccc1 | nt | nt | 44.2 | i | nt | i
CCOc1ccc(N2CSC3=C(C#N)C(c4ccco4)CC(=O)N3C2)cc1 (stereo not drawn) | i | i | i | i | i | nt
Oc1ccc(/C=N/n2c(-c3ccco3)csc2=Nc2cccnc2)c(O)c1 | i | i | i | i | i | nt
CN(C)c1ccc(C(=O)OCc2ccccc2)cc1 | i | i | i | i | i | nt
CC(C)(C)n1[nH]c2c3c(ccc2c1=O)C(=O)c1ccccc1C3=O | i | i | 42.4 | i | i | i
COc1cc(NC(=O)c2cnc(N)s2)cc(C(=O)Nc2cccc(C(F)(F)F)c2)c1 | i | nt | 59.2 | i | nt | i
Cn1c2ccccc2c(=O)c2c(=O)n(C3CCCCCC3)c(C3CCCCC3)nc21 | i | i | i | i | i | i
CCc1ccc(S(=O)(=O)NCCc2cn3ccccc3n2)s1 | i | i | 39.4 | i | i | i
O=C(O)c1cc([N+](=O)[O-])ccc1Nc1ccccc1 | i | i | i | i | i | nt
CCOc1ccc(NC(=O)C2CC(=O)N(CCc3ccc(OC)c(OC)c3)C2)cc1OCC (stereo not drawn) | nt | nt | i | i | nt | nt
N#CC(C#N)=C1SC(=Nc2ccccc2)C(=Nc2ccccc2)N1c1ccccc1 | nt | nt | i | i | nt | i
C[C@H](NC(=O)N1CCn2c1nc1ccccc12)C(=O)NCc1ccc2c(c1)OCO2 | nt | nt | i | i | nt | nt
O=C(CC1CC2CCC1C2)N1CCN(S(=O)(=O)c2ccccc2F)CC1 (stereo not drawn) | nt | nt | i | i | nt | nt
O=c1ccc2cc(S(=O)(=O)N3CCN(c4ccc(Cl)cc4)CC3)ccc2o1 | nt | nt | i | i | nt | nt
CN(c1ccc(C(=O)N2CCN(Cc3ccccc3)CC2)cc1)S(=O)(=O)c1ccccc1 | nt | nt | i | i | nt | i
O=C1C=CC(=O)c2c(O)c(CO)c(CO)c(O)c21 | nt | nt | 48.5 | i | nt | i
Cc1ccc(-n2[nH]c3c4c(ccc3c2=O)C(=O)c2ccccc2C4=O)cc1 | i | i | i | i | i | nt
COc1ccc(-c2csc(NC(=O)c3ccccc3F)c2C(=O)O)cc1 | nt | nt | i | i | nt | nt
O=C(NCCC(=O)N1CCCC(C(F)(F)F)C1)c1ccc(Br)cc1 (stereo not drawn) | nt | nt | 36.2 | i | nt | i
CCOC(=O)c1cc(C(=O)OCC)c(=O)[nH]c1C | i | i | i | i | i | nt
SMILES | Tb hexokinase | Diaph inh CS | HKDC1 inh | PfGluPho inh | G6PDH counter | HKDC1 act conf2
O=C(CCCCC(=O)Sc1ccccc1)Sc1ccccc1 | nt | nt | 38.7 | i | nt | i
COc1cc(OC)c(OC)cc1CN1CCN(C(=O)CC(C)C)CC1 | nt | nt | i | i | nt | nt
Cc1onc(-c2ccccc2)c1C(=O)NNC(=S)NC(=O)/C=C/c1cccs1 | i | i | i | i | i | i
Cc1cc(C)n(-c2ccc(NC(=O)C3CCN(Cc4cc(C)c(C)o4)CC3)cc2)n1 | nt | nt | 41.0 | i | nt | i
Fc1ccc(N2C(=S)SC(=Nc3ccccc3)C2=Nc2ccccc2)cc1 | nt | nt | i | i | nt | i
COc1cc(/C=N/NC(=O)c2c(-c3ccccc3)noc2C)cc(OC)c1OC | i | i | i | i | i | nt
COc1ccc(NC(=O)CSc2ccc(-c3cccnc3)nn2)c(OC)c1 | nt | nt | i | i | nt | i
CC1CCN(C(=O)CN(c2ccc3c(c2)OCCO3)S(=O)(=O)c2ccccc2)CC1 | nt | nt | i | i | nt | nt
COc1ccccc1NC(=O)COC(=O)c1c(NC(C)=O)sc(C)c1C | nt | nt | nt | i | nt | nt
O=C(O)c1ccc(N=Cc2c(O)ccc3ccccc23)cc1 | nt | nt | i | i | nt | i
C=CC1CN2CCC1CC2C(O)c1ccnc2ccc(OC)cc12 (stereo not drawn) | nt | nt | i | i | nt | nt
